28 compounds from ChEMBL document CHEMBL5154764, “Development of small molecules that work cooperatively with ciprofloxacin to clear salmonella biofilms in a chronic gallbladder carriage model” (Eur J Med Chem, 2022) can be followed below.

Assay [1] concerns Salmonella typhimurium. The assay is described as follows: Antibiofilm activity against Salmonella typhimurium ATCC 14028 assessed as biofilm dispersal effect incubated for 24 hrs by crystal violet staining based spectrophotometry. The note with it: Salmonella enterica, ATCC 14028, 24 h. Type of assay: functional, organism-based, Salmonella enterica subsp. enterica serovar Typhimurium. The essentials:
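Biofilms grown 24 h at 30 °C with nutation in TSB diluted 1:20, from 1:100-diluted LB overnight cultures set to OD600 0.8. Crystal violet staining, acetic acid solubilization, 570 nm read-out. EC50 from variable-slope fit of % biofilm remaining vs log concentration. Mean ± SD of three biological replicates.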

Assay [2] has as its system Salmonella typhimurium. The assay is described as follows: Antibiofilm activity against Salmonella typhimurium ATCC 14028 assessed as inhibition of biofilm formation incubated for 24 hrs by crystal violet staining based spectrophotometry. The note with it: Salmonella enterica, ATCC 14028, 24 h. Type of assay: functional, organism-based, Salmonella enterica subsp. enterica serovar Typhimurium. The procedure, abridged: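 LB overnight cultures (37 °C) set to OD600 0.8, diluted 1:100 into TSB diluted 1:20 in water. Compound at 0.2–100 μM or DMSO added at inoculation. Grown 24 h at 30 °C with nutation, washed, heat-fixed (60 °C, 1 h), stained with crystal violet, dye solubilized in acetic acid, read at 570 nm. IC50 from variable-slope fit of % biofilm vs log concentration. Mean ± SD of three biological replicates.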

Assay [3] deals with Salmonella typhimurium. The assay is described as follows: Antibacterial activity against Salmonella typhimurium ATCC 14028 assessed as bacterial growth inhibition at >= 50 uM. The note with it: Salmonella enterica subsp. enterica serovar Typhimurium. Type of assay: functional, organism-based.
Assay [4] has as its system Salmonella typhimurium. The assay is described as follows: Antibacterial activity against Salmonella typhimurium ATCC 14028 assessed as bacterial growth inhibition at >=100 uM. Format: functional, organism-based. The note with it: Salmonella enterica subsp. enterica serovar Typhimurium.
Assay [5] has as its system Salmonella typhimurium. The assay is described as follows: Antibacterial activity against Salmonella typhimurium ATCC 14028 assessed as bacterial growth inhibition at >=12.5 uM. Type of assay: functional, organism-based. As to conditions: Salmonella enterica subsp. enterica serovar Typhimurium.
The subject of assay [6] is Salmonella typhimurium. Nature of the assay: Antibacterial activity against Salmonella typhimurium ATCC 14028 infected in 129X1/SvJ NRAMP +/+ mouse gallstone model assessed as reduction in bacterial burden in liver at 5 mg/kg/day, ip administered for 5 to 15 consecutive days of post infection and measured on day 15 in presence of 4 mg/kg/day ciprofloxacin. The note with it: Salmonella enterica subsp. enterica serovar Typhimurium, time 10.0 day. Type of assay: functional, organism-based. The essentials:
(§1)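 129X1/SvJ NRAMP+/+ mice given a lithogenic diet (chow plus 1% cholesterol, 0.5% cholic acid) for 8 weeks. Infected i.p. with ~10^3 CFU in 200 μL PBS. Treated daily i.p. on days 5–15 post-infection; vehicle 5% DMSO in PBS. Day 15: gallbladder, liver and spleen homogenized in 1 mL PBS, serially diluted and plated on LB agar (37 °C, 16 h) for CFU counts. One-way ANOVA with Tukey correction.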

Assay [7] deals with Salmonella typhimurium. Nature of the assay: Antibacterial activity against Salmonella typhimurium ATCC 14028 infected in 129X1/SvJ NRAMP +/+ mouse gallstone model assessed as reduction in bacterial burden in spleen at 5 mg/kg/day, ip administered for 5 to 15 consecutive days of post infection and measured on day 15 in presence of 4 mg/kg/day ciprofloxacin. Format: functional, organism-based. As to conditions: Salmonella enterica subsp. enterica serovar Typhimurium, time 10.0 day. The procedure, abridged: as §1

The test system of assay [8] is Salmonella typhimurium. Nature of the assay: Antibacterial activity against Salmonella typhimurium ATCC 14028 infected in 129X1/SvJ NRAMP +/+ mouse gallstone model assessed as log reduction in bacterial burden in gallblader at 5 mg/kg/day, ip administered for 5 to 15 consecutive days of post infection and measured on day 15 in presence of 1 mg/kg/day ciprofloxacin. As to conditions: time 10 day. Type of assay: functional, Salmonella enterica subsp. enterica serovar Typhimurium. The essentials:
as §1

Assay [9] concerns Salmonella typhimurium. The assay is described as follows: Antibacterial activity against Salmonella typhimurium ATCC 14028 infected in 129X1/SvJ NRAMP +/+ mouse gallstone model assessed as reduction in bacterial burden in gallblader at 5 mg/kg/day, ip administered for 5 to 15 consecutive days of post infection and measured on day 15 in presence of 4 mg/kg/day ciprofloxacin. Type of assay: functional, organism-based. As to conditions: Salmonella enterica subsp. enterica serovar Typhimurium, time 10.0 day. The essentials: as §1

pEC50, pIC50: −log10 of the molar value. Active and inactive are the calls of the source. No cut-off for these calls is given here.

For the compound `CN(Cc1ccsc1)CC1CCN(Cc2cccc(F)c2)CC1`, in the assay with Salmonella typhimurium [1], the pEC50 (usually −log10 of the EC50, conventionally taken in molar units) is 2.98. Moreover, in the assay with Salmonella typhimurium [2], the pIC50 (in general, the negative decadic logarithm of the IC50, by convention in mol/L) was 5.06.
Take `CN(Cc1ccsc1)CC1CCN(CCc2ccc(Cl)c(Cl)c2)CC1`: the “growth inhibition (GI)” value in the assay with Salmonella typhimurium [3] is “Active”. Further, in the assay on Salmonella typhimurium [1], the pEC50 is 4.35. The pIC50 in the assay on Salmonella typhimurium [2] was 5.85.
Regarding `CN(Cc1ccsc1)CC1CCN(CCc2ccc(Cl)cc2Cl)CC1`, the pEC50 in the assay on Salmonella typhimurium [1] is 4.66. Besides, the pIC50 in the assay with Salmonella typhimurium [2] was 5.60.
Turning to `CN(Cc1ccsc1)CC1CCN(Cc2cccc(F)c2F)CC1`, the pEC50 in the assay with Salmonella typhimurium [1] was 3.06. For the same compound, the pIC50 with Salmonella typhimurium [2] was 3.84. Besides, the “growth inhibition (GI)” value in the assay with Salmonella typhimurium [4] was “Active”.
On to `CN(Cc1ccsc1)CC1CCN(CCc2cccc(-c3ccccc3)c2)CC1`, for which the pEC50 in the assay on Salmonella typhimurium [1] is 4.51. The pIC50 in the assay with Salmonella typhimurium [2] was 5.74. For the same compound, the “growth inhibition (GI)” value in the assay with Salmonella typhimurium [5] was “Active”.
Regarding `CN(Cc1ccsc1)CC1CCN(CCc2c(F)cccc2F)CC1`, the pEC50 in the assay with Salmonella typhimurium [1] was 3.86. Further, the negative logarithm of the IC50 (pIC50) with Salmonella typhimurium [2] is 5.20.
Take `CN(Cc1ccsc1)CC1CCN(CCc2cccc(F)c2)CC1`: the negative logarithm of the EC50 (pEC50) in the assay on Salmonella typhimurium [1] was 3.41. The pIC50 with Salmonella typhimurium [2] was 5.16.
The matching figures for `CN(Cc1ccsc1)CC1CCN(Cc2cccc(Cl)c2Cl)CC1`: 4.15 and 5.57.
With `CN(Cc1ccsc1)CC1CCN(CCc2ccccc2I)CC1`, the “growth inhibition (GI)” value in the assay on Salmonella typhimurium [3] was “Active”. The pEC50 with Salmonella typhimurium [1] was 4.22. In addition, the pIC50 in the assay with Salmonella typhimurium [2] was 5.37.
As for `CN(Cc1ccsc1)CC1CCN(Cc2ccccc2Br)CC1`, the pEC50 in the assay on Salmonella typhimurium [1] was 4.10. Besides, the negative-log IC50 (pIC50) in the assay on Salmonella typhimurium [2] is 5.31.
The matching figures for `CN(Cc1ccsc1)CC1CCN(Cc2cccc(I)c2)CC1`: 4.04 and 5.00.
On to `CN(Cc1ccsc1)CC1CCN(CCc2cccc3ccccc23)CC1`, for which, in the assay with Salmonella typhimurium [3], the “growth inhibition (GI)” value is “Active”. Further, the pEC50 with Salmonella typhimurium [1] is 4.55. Moreover, the pIC50 in the assay on Salmonella typhimurium [2] was 5.60.
For `CNCC1CCN(CCc2ccccc2F)CC1`, in the assay on Salmonella typhimurium [4], the “growth inhibition (GI)” value was “Active”.
On to `CN(Cc1ccsc1)CC1CCN(Cc2ccc(F)c(F)c2)CC1`, for which the pEC50 with Salmonella typhimurium [1] is 2.42. In the assay on Salmonella typhimurium [2], the negative-log IC50 (pIC50) is 5.14.
`CN(Cc1ccsc1)CC1CCN(Cc2c(F)cccc2F)CC1`: the pEC50 in the assay with Salmonella typhimurium [1] was under 1.92. For the same compound, in the assay with Salmonella typhimurium [2], the pIC50 was under 3.70. The “growth inhibition (GI)” value in the assay on Salmonella typhimurium [4] was “Active”.
Turning to `CN(Cc1ccsc1)CC1CCN(CCc2ccc(Br)c(Br)c2)CC1`, the result with Salmonella typhimurium [6], in the assay with Salmonella typhimurium [7] and in the assay with Salmonella typhimurium [9] was Active. The “log(activity)” value in the assay on Salmonella typhimurium [8] is recorded as 4.5. Besides, in the assay with Salmonella typhimurium [5], the “growth inhibition (GI)” value was “Active”.
With `CN(Cc1ccsc1)CC1CCN(Cc2ccccc2Cl)CC1`, in the assay with Salmonella typhimurium [1], the pEC50 is 2.74. The pIC50 in the assay on Salmonella typhimurium [2] was 5.57.
`CN(Cc1ccsc1)CC1CCN(CCc2cc(Br)cc(Br)c2)CC1`: the pEC50 in the assay on Salmonella typhimurium [1] was 4.38. In the assay with Salmonella typhimurium [2], the pIC50 was 5.47. In addition, the “growth inhibition (GI)” value with Salmonella typhimurium [4] was “Active”.
On to `CN(Cc1ccsc1)CC1CCN(CCc2ccccc2)CC1`, for which, in the assay on Salmonella typhimurium [1], the pEC50 is under 1.92. The pIC50 in the assay with Salmonella typhimurium [2] is 4.67.
Regarding `CN(Cc1ccsc1)CC1CCN(CCc2ccc(F)c(F)c2)CC1`, the pEC50 in the assay with Salmonella typhimurium [1] is 4.06. The pIC50 with Salmonella typhimurium [2] is 5.52.
With `CN(Cc1ccsc1)CC1CCN(CCc2cc(Cl)cc(Cl)c2)CC1`, the “growth inhibition (GI)” value in the assay with Salmonella typhimurium [3] was “Active”. The pEC50 in the assay with Salmonella typhimurium [1] is 4.35. Besides, the pIC50 in the assay on Salmonella typhimurium [2] was 5.80.
Take `CN(Cc1ccsc1)CC1CCN(CCCc2ccccc2)CC1`: in the assay with Salmonella typhimurium [1], the negative-log EC50 (pEC50) was under 1.92. Further, in the assay with Salmonella typhimurium [2], the pIC50 was 4.11.
`CN(Cc1ccsc1)CC1CCN(Cc2ccc(F)cc2)CC1`: in the assay with Salmonella typhimurium [1], the pEC50 was 3.35. The pIC50 in the assay on Salmonella typhimurium [2] is 4.89.
`COc1ccccc1CCN1CCC(CN(C)Cc2ccsc2)CC1`: in the assay on Salmonella typhimurium [1], the pEC50 was 1.93. Also, the pIC50 in the assay with Salmonella typhimurium [2] was 4.77.
Take `CN(Cc1ccsc1)CC1CCN(CCCc2ccccc2F)CC1`: the pEC50 in the assay with Salmonella typhimurium [1] is 3.66. Besides, the pIC50 in the assay on Salmonella typhimurium [2] was 4.94.
The matching figures for `CN(Cc1ccsc1)CC1CCN(CCCc2ccccc2Cl)CC1`: 4.23 and 5.27.
On to `CN(Cc1ccsc1)CC1CCN(CCc2cc(F)cc(F)c2)CC1`, for which the “growth inhibition (GI)” value in the assay on Salmonella typhimurium [3] was “Active”. Besides, the negative-log EC50 (pEC50) in the assay with Salmonella typhimurium [1] is under 1.92. Moreover, in the assay with Salmonella typhimurium [2], the pIC50 was under 3.70.
Take `CN(Cc1ccsc1)CC1CCN(CCc2ccccc2Br)CC1`: the pEC50 in the assay on Salmonella typhimurium [1] was 3.51. For the same compound, the pIC50 with Salmonella typhimurium [2] is 5.14.
